What was measured:
[1] = tested on: IL-6 secretion; test: IL-6 ELISA, LPS-stimulated HUVECs; format: cell-based, Human; details: LPS 10 μg/mL 6 hours
Method in brief: (§1)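 HUVECs were seeded at 30,000–60,000 cells/well and pre-treated with test compound for 5 or 24 h. They were then stimulated with E. coli O111:B4 LPS at 10 μg/mL for 6 h. Secreted IL-6 or IL-8 in the supernatant was quantified by sandwich ELISA kits per the manufacturer. Statistics used two-way ANOVA with Bonferroni correction.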

[2] = target: T1, ERK5 (Homo sapiens, UniProt Q13164); test: ERK5 degradation in HUVECs; format: cell-based
T1 sequence (Q13164 whole entry): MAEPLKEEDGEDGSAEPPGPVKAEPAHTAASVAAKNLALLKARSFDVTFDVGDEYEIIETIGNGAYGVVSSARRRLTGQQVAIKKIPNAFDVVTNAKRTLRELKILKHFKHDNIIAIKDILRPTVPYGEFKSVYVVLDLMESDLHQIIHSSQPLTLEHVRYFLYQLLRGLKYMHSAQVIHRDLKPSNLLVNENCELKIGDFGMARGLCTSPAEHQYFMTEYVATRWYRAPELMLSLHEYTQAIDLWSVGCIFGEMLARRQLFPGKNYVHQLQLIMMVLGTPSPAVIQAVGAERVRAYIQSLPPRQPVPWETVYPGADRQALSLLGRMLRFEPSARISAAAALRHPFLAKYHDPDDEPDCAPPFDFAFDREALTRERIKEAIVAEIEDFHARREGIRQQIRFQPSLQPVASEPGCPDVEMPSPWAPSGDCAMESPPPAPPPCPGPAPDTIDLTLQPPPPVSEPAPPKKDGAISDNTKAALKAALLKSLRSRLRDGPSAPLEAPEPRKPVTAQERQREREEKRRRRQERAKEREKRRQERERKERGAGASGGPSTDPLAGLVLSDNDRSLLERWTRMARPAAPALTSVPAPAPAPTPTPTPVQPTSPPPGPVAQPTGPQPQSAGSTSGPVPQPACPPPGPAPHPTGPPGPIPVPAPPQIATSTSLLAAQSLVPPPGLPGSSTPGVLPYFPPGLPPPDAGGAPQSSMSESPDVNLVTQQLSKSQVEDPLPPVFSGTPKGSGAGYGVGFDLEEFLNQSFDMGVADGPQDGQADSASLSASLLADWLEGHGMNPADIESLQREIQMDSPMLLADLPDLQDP
Method in brief: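 HUVECs (pooled primary, in vascular cell basal medium with VEGF growth kit and pen-strep, 37 °C, 5% CO2) were treated with test compound for 5 or 24 h. Lysates were BCA-normalised and separated on 4–12% Bis-Tris gels, then transferred to nitrocellulose. ERK5 and actin were probed overnight at 4 °C with IRDye secondary detection. Blots are representative of 2 biological replicates.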

[3] = tested on: IL-8 secretion; test: IL-8 ELISA, LPS-stimulated HUVECs; format: cell-based, Human; details: LPS 10 μg/mL 6 hours
Method in brief: as §1

[4] = tested on: SNU-449 cells; test: CellTiter-Glo proliferation assay, SNU-449; format: cell-based, Human; details: Homo sapiens, SNU-449, 72 h, read-out: anti-proliferative EC50
[5] = target: T1, ERK5; test: KdELECT biochemical binding assay
Method in brief: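 Binding constants to ERK5 were determined in an outsourced KdELECT kinase binding assay from an 11-point dose–response curve.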

[6] = tested on: panel of 468 kinases; test: scanMAX KINOMEscan selectivity panel; format: binding; details: 1 μM
[7] = tested on: MOLT4 cells; test: global quantitative TMT MS proteomics in MOLT4 cells; format: cell-based, Human; details: MOLT4, 100 nM, 5 hours, ~7,700 proteins quantified
Method in brief: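 MOLT4 cells were treated for 5 h with test compound (250 nM, or 100 nM for one degrader) or DMSO (biological triplicate), then harvested by centrifugation. TMT-labelled tryptic peptides were analysed by LC-MS3 on an Orbitrap Fusion Lumos using a 190 min 6–27% acetonitrile gradient. Spectra were searched against Swissprot human. Proteins with ≥2 unique peptides were kept, and abundance relative to DMSO was computed by limma.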

[8] = target: T1, ERK5; test: ERK5 degradation in MOLT4 cells; format: cell-based; details: 5 hours, 5 μM or greater
[9] = target: T2, AURKA (Homo sapiens, UniProt O14965); test: AURKA immunoblot in MOLT4 cells; format: cell-based; details: 5 hours
T2 sequence (O14965 1-403): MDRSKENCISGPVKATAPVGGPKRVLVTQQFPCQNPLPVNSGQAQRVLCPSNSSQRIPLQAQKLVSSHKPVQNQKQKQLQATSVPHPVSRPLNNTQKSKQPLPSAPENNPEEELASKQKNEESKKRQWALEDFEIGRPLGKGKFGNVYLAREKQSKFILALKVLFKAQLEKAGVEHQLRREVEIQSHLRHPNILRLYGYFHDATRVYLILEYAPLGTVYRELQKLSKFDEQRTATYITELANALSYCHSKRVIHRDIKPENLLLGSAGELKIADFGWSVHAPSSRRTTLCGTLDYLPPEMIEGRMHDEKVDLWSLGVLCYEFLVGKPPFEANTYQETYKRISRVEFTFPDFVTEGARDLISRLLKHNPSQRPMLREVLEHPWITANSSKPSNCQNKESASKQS
Method in brief: (§2)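 MOLT4 cells (RPMI, 10% heat-inactivated FBS, pen-strep, 37 °C, 5% CO2) were exposed to test compound at a range of concentrations for 5 h. Lysis was in M-PER with protease and phosphatase inhibitors, and lysates were BCA-normalised. Samples were run on 4–12% Bis-Tris gels and blotted to nitrocellulose. ERK5, BRD4, AURKA and actin antibodies were applied overnight at 4 °C. Detection was by IRDye secondaries. Blots are representative of 2–3 biological replicates.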

[10] = target: BRD4 (Homo sapiens, UniProt O60885); test: BRD4 immunoblot in MOLT4 cells; format: cell-based; details: 5 hours
Method in brief: as §2

[11] = tested on: IL-6 stimulated MM.1S cells; test: IL-6-induced MM.1S proliferation; format: cell-based, Human; details: 500 nM and 1 μM, 5 nM IL-6, 3d
Method in brief: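 MM.1S cells at 10,000 cells/well were pre-treated for 5 h with test compound at 500 nM or 1 μM. Recombinant human IL-6 (5 nM) was then added. After 72 h, proliferation was read by CellTiter-Glo. Data are mean with standard deviation of three biological replicates.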

[12] = tested on: BT-474 cells; test: CellTiter-Glo proliferation assay, BT-474; format: cell-based, Human; details: Homo sapiens, BT-474, 72 h, read-out: anti-proliferative EC50
[13] = tested on: panel of 750 cell lines; test: PRISM platform anti-proliferative screen; format: cell-based; details: read-out: IC50 values in PRISM screen
[14] = tested on: MM.1S cells; test: CellTiter-Glo proliferation assay, MM.1S basal; format: cell-based; details: Homo sapiens, MM1.S, 72 h, read-out: anti-proliferative EC50
Method in brief: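 MM.1S cells, unstimulated, were grown in RPMI with 10% heat-inactivated FBS. They were plated at 500–1000 cells/well and exposed to test compound across a concentration series for 72 h. Viability was read by CellTiter-Glo luminescence. EC50 came from nonlinear regression curve fitting.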

ERK5 protein level ([2]; 1 μM, 5-hour treatment): potent downregulation of ERK5
ERK5 degradation ([2]; 24 hours): maintained for 24 hours
EC50 [4]: > 20 µM
Kd [5]: 0.012 µM
ERK5 degradation at high concentration (hook effect) [8]: diminished ERK5 degradation
AURKA protein levels [9]: did not destabilize
BRD4 protein levels [10]: did not destabilize
EC50 [12]: > 20 µM
EC50 [14]: 6 µM
SMILES: Cc1ncsc1-c1ccc([C@H](C)NC(=O)[C@@H]2C[C@@H](O)CN2C(=O)[C@@H](NC(=O)CCCCCN2CCN(c3ccc4c(C5CCN(C(=O)c6ccc(OC(F)(F)F)cc6N)CC5)ncnc4c3)CC2)C(C)(C)C)cc1 [INY-06-061, (2S,4R)-1-((S)-2-(6-(4-(4-(1-(2-amino-4-(trifluoromethoxy)benzoyl)piperidin-4-yl)quinazolin-7-yl)piperazin-1-yl)hexanamido)-3,3-dimethylbutanoyl)-4-hydroxy-N-((S)-1-(4-(4-methylthiazol-5-yl)phenyl)ethyl)pyrrolidine-2-carboxamide]
IL-6 secretion upon LPS stimulation ([1]; 5-hour pre-treatment): did not significantly suppress
IL-6 secretion upon LPS stimulation ([1]; 24-hour pre-treatment): no effect
IL-8 secretion upon LPS stimulation ([3]; 5-hour pre-treatment): did not significantly suppress
IL-8 secretion upon LPS stimulation ([3]; 24-hour pre-treatment): no effect
potential off-target kinases [6]: weak inhibition of potential off-targets (AXL, CDK19, SgK110, CDKL2, and AURKC)
biochemical selectivity profile across the kinome ([6]; 468 kinases): high selectivity for ERK5
proteins significantly downregulated, proteomics [7]: ERK5 (MAPK7) was the only protein whose abundance was significantly downregulated
effect on IL-6-induced proliferation [11]: no effect
IC50 [13]: > 1 µM
